Bioassay records as filed in PubChem BioAssay.
A selection: hits, their analogues and other compounds. The true share with any hit is near 1.3%.
LYPLA1 counter – LYPLA1 (human) inhibition in PME1 counter-screen. recombinant LYPLA1, FP-Rh probe fluorescence polarization. inhibition, % at 5.9 µM. 320,000 tested, 0.16% active. O75608. AID 2174;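 active means inhibition above the mean of all tested compounds plus 3 SD, set per campaign, cut at about 14% in these data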;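 further: inhibitors block serine hydrolase probe labeling of LYPLA1 so polarization falls; 0% = enzyme with DMSO and 100% = wells lacking LYPLA1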
PAD4 FP inh – PAD4 (human) enzyme inhibition; recombinant PAD4, RCA probe fluorescence polarization; inhibition, % at 6.36 µM; 330,000 tested, 0.41% active; Q9UM07;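 active means percent inhibition above a cutoff equal to the mean of all tested compounds plus 3 SD, cut at about 15% in these data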;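 further: 0% = PAD4 with RCA probe and DMSO and 100% = probe without PAD4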
Fam108B counter – counter-screen for RBBP9 inhibitors: inhibitors of mouse Fam108B; inhibition, % at 9.51 µM; 300,000 tested, 0.33% active; recombinant Fam108B, FP-Rh probe fluorescence polarization;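 active means inhibition above the screen mean inhibition plus 3 SD, computed separately per campaign, cut at about 18% in these data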;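 further: inhibitors lower polarization as less probe binds the enzyme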
LYPLA2 inh – counter-screen for PME1 inhibitors: inhibitors of human LYPLA2; O95372; recombinant LYPLA2, FP-Rh probe fluorescence polarization; inhibition, % at 5.9 µM; 320,000 tested, 0.38% active; AID 2177;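 active means inhibition above the screen-wide mean plus 3 SD, limit set per campaign, cut at about 26% in these data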;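 further: 0% = LYPLA2 with DMSO and 100% = wells lacking LYPLA2 enzyme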
PME-1 primary – blocks human protein phosphatase methylesterase 1 | recombinant PME-1, FP-Rh probe fluorescence polarization | inhibition, % at 5.9 µM | Q9Y570 | 320,000 tested, 0.53% active | AID 2130;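 active means inhibition above the campaign mean of all compounds plus 3 SD, cut at about 26% in these data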;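 further: competitive labeling of PME-1 active site by serine hydrolase directed probe; 0% = PME-1 with DMSO and 100% = wells lacking PME-1 enzyme; inhibitors block probe labeling so polarization falls and inhibition rises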
Target sequence (Q9Y570 whole entry, looked up): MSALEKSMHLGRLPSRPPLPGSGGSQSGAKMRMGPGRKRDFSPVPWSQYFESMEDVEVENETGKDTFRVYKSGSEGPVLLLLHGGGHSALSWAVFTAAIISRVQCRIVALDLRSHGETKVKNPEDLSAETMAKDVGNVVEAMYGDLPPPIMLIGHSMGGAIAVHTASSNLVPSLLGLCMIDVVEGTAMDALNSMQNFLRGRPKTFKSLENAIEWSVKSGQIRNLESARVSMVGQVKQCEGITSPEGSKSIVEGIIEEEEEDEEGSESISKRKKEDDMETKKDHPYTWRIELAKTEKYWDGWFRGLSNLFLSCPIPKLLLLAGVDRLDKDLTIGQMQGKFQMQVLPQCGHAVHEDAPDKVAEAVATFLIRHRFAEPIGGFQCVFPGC
RBBP9 inh – inhibitors of human serine hydrolase RBBP9; recombinant RBBP9, FP-Rh probe fluorescence polarization; inhibition, % at 7.94 µM; 220,000 tested, 0.2% active;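 active means inhibition above the campaign mean of all tested compounds plus 3 SD, cut at about 14% in these data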;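 further: plate controls were DMSO wells with RBBP9 for no effect and wells lacking RBBP9 protein for full effect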
Target sequence (O75884 whole entry, looked up): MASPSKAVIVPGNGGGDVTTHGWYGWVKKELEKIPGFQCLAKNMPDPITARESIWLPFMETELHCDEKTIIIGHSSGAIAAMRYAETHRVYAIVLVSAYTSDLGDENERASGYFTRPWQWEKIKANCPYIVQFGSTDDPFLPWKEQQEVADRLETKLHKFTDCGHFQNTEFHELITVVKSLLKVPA
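Measured by – fluorescence polarization · Test system – RBBP9 protein · Input – 2.5 µM RBBP9 dispensing solution, before mixing · Measure – percent inhibition from mP, scaled between DMSO and no-protein wells · Benchmarks – DMSO-treated enzyme wells and wells lacking RBBP9 · Times – preincubation 30 min plus labeling 45 min at 25 °C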
PAD4 FP conf – PAD4 (human) inhibition, confirmed; inhibition, % at 6.36 µM; 1,200 tested, 28% active; shares compounds with PAD4 FP inh; AID 488796; recombinant PAD4, RCA probe fluorescence polarization;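 active means mean inhibition across replicates above the hit cutoff set by the earlier primary screen, cut at about 15% in these data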;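 further: inhibitors block active-site labeling by the probe so polarization falls; 0% = PAD4 with probe and DMSO and 100% = probe without PAD4 enzyme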
An asterisk follows results filed as active; / = no result given.

SMILES | LYPLA1 counter | PAD4 FP inh | Fam108B counter | LYPLA2 inh | PME-1 primary | RBBP9 inh | PAD4 FP conf
Cc1ccc(NC(=O)CNC(=O)c2ccc3c(c2)OCO3)nc1 | 4.2 | -1.2 | 4.1 | 2.8 | 2.4 | / | /
CC1=NN(c2ccccc2)C(=O)/C1=C/N(C)C | 4.0 | -9.6 | -4.0 | -3.1 | 1.4 | 4.5 | /
Nc1cc2nc3ccccc3oc-2cc1=O | -0.2 | 27.7* | 8.8 | 9.1 | 22.3 | 8.1 | -1.3
Cc1ccccc1-n1nnnc1SCC(N)=O | 1.6 | -6.2 | 1.2 | -1.6 | -0.1 | -3.7 | /
Cc1ccccc1-n1nnnc1Sc1nnnn1-c1ccccc1 | -2.2 | 19.1* | -0.7 | 6.0 | 6.1 | -2.3 | 5.4
Cc1nn(Cc2ccccc2)c(C)c1NC(=O)c1cc(-c2ccco2)on1 | 0.3 | -1.5 | 1.7 | 6.8 | -2.5 | -6.8 | /
COc1ccc(NC(=O)Nc2nnc(N3CCC(C)CC3)s2)cc1OC | 1.1 | -5.4 | 1.7 | -1.7 | 19.6 | -1.4 | /
N#CCOC(=O)C1CSC2(c3ccc(Br)cc3)CCC(=O)N12 (configuration not stated) | -3.6 | 1.9 | -0.9 | -5.9 | -5.5 | -2.7 | /
O=C(O)c1ccc(NC2=C(n3nnc4ccccc43)C(=O)c3ccccc3C2=O)cc1 | 2.1 | 17.4* | 6.8 | 2.9 | 3.4 | -8.1 | 3.4
O=C(NC(NC1CCS(=O)(=O)C1)C(=O)c1cccs1)c1ccccc1 (configuration not stated) | -3.5 | 1.4 | -0.8 | -0.6 | -0.9 | 4.8 | /
O=c1c2ccccc2c(-c2ccccc2)nn1Cc1ccc(Cl)cc1 | 2.2 | -2.1 | 1.2 | -6.6 | 4.7 | -13.1 | /
COc1cc(/C=C2/C(=O)N(c3cccc(Br)c3)N=C2C)cc(OC)c1O | -4.6 | 27.3* | -2.0 | -9.5 | -0.5 | / | 0.5
COc1cc(/C=N\Nc2nncn2N)ccc1OC(C)=O | -0.9 | 30.7* | 1.4 | 8.7 | 3.4 | / | 6.6
COc1ccc(C(N)c2nccc3cc(OC)c(OC)cc23)cc1OC (configuration not stated) | 0.3 | 21.6* | 4.2 | 4.0 | 7.0 | / | -1.1
COc1ccc2c(c1)-c1c(ssc1=S)C(C)(C)N2C(=O)CSC1=NCCS1 | 1.0 | 6.2 | 2.9 | 4.3 | 9.1 | -0.2 | /
Cc1ccc(P(=O)(CSC(=N)N)c2ccc(C)cc2)cc1 | 1.1 | 24.2* | 3.6 | 4.7 | 1.1 | -2.9 | 18.2*
Cc1ccc(S(=O)(=O)/N=C2\C=C(Nc3ccc(O)cc3)C(=O)c3ccccc32)cc1 | / | 54.7* | / | / | / | / | 54.2*
COc1ccc(N2C(=O)CCC(C(=O)N3CCN(c4ccccn4)CC3)C2c2ccc(F)cc2)cc1 (configuration not stated) | 0.5 | -6.4 | -0.7 | -3.9 | 1.3 | -5.1 | /
CC1CN(c2ccc(NC(=S)Nc3ccc(N4CC(C)OC(C)C4)cc3)cc2)CC(C)O1 (configuration not stated) | 0.9 | 19.7* | -2.1 | 5.1 | 1.8 | 0.0 | 6.5
O=C1CCCC2=C1C1(O)C(=O)c3ccccc3C1(O)O2 (configuration not stated) | 4.0 | 45.2* | -2.4 | 3.5 | -9.6 | 2.8 | 32.8*
O=C(CSCc1ccccc1Cl)NCCSc1ccccn1 | -0.3 | 15.9* | -2.0 | 3.1 | -4.2 | -1.9 | 1.1
C=CCNC(=O)C(=O)NCC1CCCN1S(=O)(=O)c1cccs1 (configuration not stated) | 2.3 | 26.6* | 0.8 | 9.8 | 1.3 | / | 10.2
Cc1ccc2c(c1)sc(C)[n+]2CCCS(=O)(=O)[O-] | -0.6 | 18.1* | -5.9 | -11.3 | -7.6 | -5.6 | 11.1
CCn1c(=NC(=O)CSC(C)=O)sc2cc(F)ccc21 | -2.4 | 15.8* | 0.5 | -1.6 | -7.8 | -0.5 | 4.4
Cc1ccc(C)c(C(=O)CSc2nc(C)cc(=O)[nH]2)c1 | -0.9 | -1.1 | 1.6 | 3.3 | 5.9 | / | /
SMILES | LYPLA1 counter | PAD4 FP inh | Fam108B counter | LYPLA2 inh | PME-1 primary | RBBP9 inh | PAD4 FP conf
N#Cc1sc2nc(-c3ccccc3)cc(-c3ccco3)c2c1N | -5.7 | 46.1* | 11.5 | 1.9 | 16.4 | -4.9 | 115.6*
COc1ccc(C2=NN(c3ccccc3)C(=O)/C2=C\c2ccc(O)c(OC)c2)cc1 | 0.4 | 67.0* | 3.9 | -1.5 | 7.5 | -11.5 | -1.8
C#CCOCCOCCOCCNc1nc(N2CCN(C(=O)[C@H](CCCCN)n3cc([C@@H](N)C(C)CC)nn3)CC2)nc(N2CCN(C(=O)[C@H](Cc3cc4ccccc4[nH]3)n3cc([C@@H](N)CC(C)C)nn3)CC2)n1 (some centres not stated) | -2.7 | 16.3* | -1.1 | -2.9 | 1.4 | 6.8 | 4.3
Cc1ccccc1C1CC(=O)Oc2cc(O)ccc21 (configuration not stated) | / | 81.7* | / | / | / | / | 78.0*
CCC(NC(=O)Cc1c(C)c2cc3c(cc2oc1=O)OC(C)(C)CC3)C(=O)O (configuration not stated) | -0.1 | -4.3 | -2.9 | 0.3 | 0.3 | / | /
CCOC(=O)c1[nH]c(C)c(C(=O)N2CCN(c3ccc(OC)cc3)CC2)c1C | -2.3 | -8.1 | -2.8 | 1.4 | -3.1 | -0.5 | /
OCCN(CCO)c1ccc(C(c2ccc(Cl)cc2)c2ccc(N(CCO)CCO)cc2Cl)c(Cl)c1 | 3.7 | 15.3* | 5.5 | 2.8 | 4.5 | 2.1 | 4.5
CC(C)n1cnc2c(NCc3ccccc3)cc(N[C@H](C)CO)cc21 | / | 46.3* | / | / | / | / | 32.2*
S=C(NCc1ccco1)Nc1ccc(Cl)c(Cl)c1 | -11.0 | 3.0 | -1.8 | -8.5 | 0.2 | -15.2 | /
CCCN1CCN(CCCNC(=O)C2CCN(c3nnc(-n4c(C)ccc4C)s3)CC2)CC1 | -1.2 | 17.5* | -4.4 | -1.2 | 0.7 | / | -1.0
Cc1onc(-c2ccccc2Cl)c1C(=O)Nc1nnc(-c2ccc(Br)cc2)s1 | -7.9 | 0.2 | 4.8 | -7.2 | -9.3 | -10.2 | /
Cc1nn(CC(=O)NC(=O)NC2CCCC(C)C2C)c(=O)c(C#N)c1C (configuration not stated) | 0.9 | -0.9 | 1.1 | 3.0 | -0.1 | / | /
Nc1cccc(-n2nnnc2CN2CCOCC2)c1 | 0.8 | 4.5 | -0.6 | 3.1 | 2.1 | -4.5 | /
Cn1c(/C=C/c2ccc(Cl)cc2)c([N+](=O)[O-])c(=O)n(C)c1=O | -3.3 | 5.0 | 1.8 | 4.1 | -4.0 | / | /
CC(=O)c1ccc(NC(=O)Nc2ccc3c(c2)N(C)C(=O)CS3)cc1 | -20.4 | -7.4 | 11.8 | -18.1 | -9.8 | -8.2 | /
Cc1cccc2c1NC(C)CC2C (configuration not stated) | 2.6 | 15.4* | 4.4 | 6.1 | 2.1 | -0.7 | 5.0
Cc1ccc(C=Nc2ccc(N(C)C)cc2)o1 | -1.0 | 25.5* | 4.4 | -1.4 | 7.1 | 4.0 | -9.1
COc1ccc(NC(=O)Nc2ccccc2OC)cc1 | -2.4 | 7.2 | 3.8 | -1.4 | 7.1 | -1.0 | /
